ChEMBL document CHEMBL2380298, “Synthesis and antimicrobial activity of novel amphiphilic aromatic amino alcohols” (2013)

Legend:
Assay type in all cases: functional
[1] = tested on: Staphylococcus epidermidis; test: Antimicrobial activity against Staphylococcus epidermidis ATCC 12228 by broth dilution method; settings: for MIC: Staphylococcus epidermidis, ATCC 12228
Staphylococcus aureus [2] = test: Bactericidal activity against methicillin-resistant Staphylococcus aureus clinical isolate 264 after 24 hrs; settings: isolate 264, 24 h
Summary of the method: (§1)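 Bactericidal concentration: 0.1 ml from wells at the MIC dilution and the dilutions on either side was streaked onto tryptic soy agar and incubated 24 h. It was taken as the lowest drug concentration giving no growth (100% killing).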

Staphylococcus aureus [3] = test: Bactericidal activity against methicillin-resistant Staphylococcus aureus clinical isolate 260 after 24 hrs; settings: isolate 260, 24 h; summary of the method: as §1
Staphylococcus aureus [4] = test: Bactericidal activity against methicillin-resistant Staphylococcus aureus clinical isolate 259 after 24 hrs; settings: isolate 259, 24 h; summary of the method: as §1
Staphylococcus aureus [5] = test: Bactericidal activity against methicillin-resistant Staphylococcus aureus clinical isolate 257 after 24 hrs; settings: isolate 257, 24 h; summary of the method: as §1
Staphylococcus aureus [6] = test: Bactericidal activity against methicillin-resistant Staphylococcus aureus clinical isolate 255 after 24 hrs; settings: isolate 255, 24 h; summary of the method: as §1
Staphylococcus aureus [7] = test: Bactericidal activity against methicillin-resistant Staphylococcus aureus clinical isolate 238 after 24 hrs; settings: isolate 238, 24 h; summary of the method: as §1
Staphylococcus aureus [8] = test: Bactericidal activity against methicillin-resistant Staphylococcus aureus clinical isolate 237 after 24 hrs; settings: isolate 237, 24 h; summary of the method: as §1
Staphylococcus aureus [9] = test: Bactericidal activity against methicillin-resistant Staphylococcus aureus clinical isolate 236 after 24 hrs; settings: isolate 236, 24 h; summary of the method: as §1
Staphylococcus aureus [10] = test: Bactericidal activity against methicillin-resistant Staphylococcus aureus clinical isolate 235 after 24 hrs; settings: isolate 235, 24 h; summary of the method: as §1
Staphylococcus aureus [11] = test: Bactericidal activity against methicillin-resistant Staphylococcus aureus clinical isolate 232 after 24 hrs; settings: isolate 232, 24 h; summary of the method: as §1
Staphylococcus aureus [12] = test: Bactericidal activity against methicillin-resistant Staphylococcus aureus clinical isolate 231 after 24 hrs; settings: isolate 231, 24 h; summary of the method: as §1
Staphylococcus aureus [13] = test: Bactericidal activity against methicillin-resistant Staphylococcus aureus clinical isolate 225 after 24 hrs; settings: isolate 225, 24 h; summary of the method: as §1
Staphylococcus aureus [14] = test: Bactericidal activity against methicillin-resistant Staphylococcus aureus clinical isolate 218 after 24 hrs; settings: isolate 218, 24 h; summary of the method: as §1
Staphylococcus aureus [15] = test: Bactericidal activity against methicillin-resistant Staphylococcus aureus clinical isolate 212 after 24 hrs; settings: isolate 212, 24 h; summary of the method: as §1
[16] = tested on: Staphylococcus epidermidis; test: Bactericidal activity against Staphylococcus epidermidis ATCC 12228 after 24 hrs; settings: ATCC 12228, 24 h
Summary of the method: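 MBC: after MIC determination, 0.1 ml from the MIC well and from two dilutions either side streaked on tryptic soy agar, incubated 24 h; MBC taken as lowest concentration giving no growth (100% kill).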

Staphylococcus aureus [17] = test: Antimicrobial activity against methicillin-resistant Staphylococcus aureus clinical isolate assessed as resistant isolates by broth dilution method
Staphylococcus aureus [18] = test: Antimicrobial activity against methicillin-resistant Staphylococcus aureus clinical isolate assessed as susceptible isolates by broth dilution method
Staphylococcus aureus [19] = test: Antimicrobial activity against methicillin-resistant Staphylococcus aureus clinical isolate by broth dilution method
Staphylococcus aureus [20] = test: Antimicrobial activity against methicillin-resistant Staphylococcus aureus clinical isolate 264 by broth dilution method
Staphylococcus aureus [21] = test: Antimicrobial activity against methicillin-resistant Staphylococcus aureus clinical isolate 260 by broth dilution method
Staphylococcus aureus [22] = test: Antimicrobial activity against methicillin-resistant Staphylococcus aureus clinical isolate 257 by broth dilution method
Staphylococcus aureus [23] = test: Antimicrobial activity against methicillin-resistant Staphylococcus aureus clinical isolate 259 by broth dilution method
Staphylococcus aureus [24] = test: Antimicrobial activity against methicillin-resistant Staphylococcus aureus clinical isolate 238 by broth dilution method
Staphylococcus aureus [25] = test: Antimicrobial activity against methicillin-resistant Staphylococcus aureus clinical isolate 255 by broth dilution method
Staphylococcus aureus [26] = test: Antimicrobial activity against methicillin-resistant Staphylococcus aureus clinical isolate 237 by broth dilution method
Staphylococcus aureus [27] = test: Antimicrobial activity against methicillin-resistant Staphylococcus aureus clinical isolate 236 by broth dilution method
Staphylococcus aureus [28] = test: Antimicrobial activity against methicillin-resistant Staphylococcus aureus clinical isolate 235 by broth dilution method
Staphylococcus aureus [29] = test: Antimicrobial activity against methicillin-resistant Staphylococcus aureus clinical isolate 232 by broth dilution method
Staphylococcus aureus [30] = test: Antimicrobial activity against methicillin-resistant Staphylococcus aureus clinical isolate 227 by broth dilution method
Staphylococcus aureus [31] = test: Antimicrobial activity against methicillin-resistant Staphylococcus aureus clinical isolate 231 by broth dilution method
Staphylococcus aureus [32] = test: Antimicrobial activity against methicillin-resistant Staphylococcus aureus clinical isolate 225 by broth dilution method
Staphylococcus aureus [33] = test: Antimicrobial activity against methicillin-resistant Staphylococcus aureus clinical isolate 215 by broth dilution method
Staphylococcus aureus [34] = test: Antimicrobial activity against methicillin-resistant Staphylococcus aureus clinical isolate 218 by broth dilution method
Staphylococcus aureus [35] = test: Antimicrobial activity against methicillin-resistant Staphylococcus aureus clinical isolate 212 by broth dilution method
Staphylococcus aureus [36] = test: Antimicrobial activity against methicillin-resistant Staphylococcus aureus clinical isolate 207 by broth dilution method
Staphylococcus aureus [37] = test: Antimicrobial activity against methicillin-resistant Staphylococcus aureus clinical isolate 205 by broth dilution method
Staphylococcus aureus [38] = test: Antimicrobial activity against methicillin-resistant Staphylococcus aureus clinical isolate 195 by broth dilution method
Staphylococcus aureus [39] = test: Antimicrobial activity against methicillin-resistant Staphylococcus aureus clinical isolate 178 by broth dilution method
Staphylococcus aureus [40] = test: Antimicrobial activity against methicillin-resistant Staphylococcus aureus clinical isolate 176 by broth dilution method
Pseudomonas aeruginosa = test: Antimicrobial activity against Pseudomonas aeruginosa ATCC 27853 by broth dilution method
Staphylococcus aureus [41] = test: Antimicrobial activity against Staphylococcus aureus ATCC 29213 by broth dilution method; settings: Staphylococcus aureus, ATCC 29213
Staphylococcus aureus [42] = test: Bactericidal activity against methicillin-resistant Staphylococcus aureus clinical isolate 176 after 24 hrs; settings: isolate 176, 24 h; summary of the method: as §1
Staphylococcus aureus [43] = test: Bactericidal activity against Staphylococcus aureus ATCC 29213 after 24 hrs; settings: ATCC 29213, 24 h; summary of the method: as §1
Candida parapsilosis = test: Antimicrobial activity against Candida parapsilosis ATCC 90030 by broth dilution method; settings: Lodderomyces parapsilosis
Nakaseomyces glabratus = test: Antimicrobial activity against Candida glabrata ATCC 18804 by broth dilution method
Candida albicans = test: Antimicrobial activity against Candida albicans ATCC 22019 by broth dilution method
Candida tropicalis = test: Antimicrobial activity against Candida tropicalis ATCC 750 by broth dilution method
Escherichia coli = test: Antimicrobial activity against Escherichia coli ATCC 11229 by broth dilution method; settings: Escherichia coli, ATCC 11229

O=C(N[C@H](CO)[C@H](O)c1ccc([N+](=O)[O-])cc1)C(Cl)Cl [CHLORAMPHENICOL]
16 µg/mL: MBC (Staphylococcus aureus [7]) | MBC (Staphylococcus aureus [8]) | MBC (Staphylococcus aureus [11]) | MBC (Staphylococcus aureus [12])
128 µg/mL: MBC (Staphylococcus aureus [14]) | MBC (Staphylococcus aureus [15]) | MBC [16] | MIC (Staphylococcus aureus [23])
64 µg/mL: MBC (Staphylococcus aureus [2]) | MIC (Staphylococcus aureus [27]) | MIC (Staphylococcus aureus [28]) | MIC (Staphylococcus aureus [29]) | MIC (Staphylococcus aureus [30]) | MIC (Staphylococcus aureus [31]) | MIC (Staphylococcus aureus [33]) | MIC (Staphylococcus aureus [34]) | MIC (Staphylococcus aureus [40])
8 µg/mL: MBC (Staphylococcus aureus [4]) | MBC (Staphylococcus aureus [5]) | MBC (Staphylococcus aureus [6]) | MIC (Staphylococcus aureus [20]) | MIC (Staphylococcus aureus [22]) | MIC (Staphylococcus aureus [32]) | MIC (Staphylococcus aureus [35]) | MIC (Staphylococcus aureus [37])
56.3%: Activity (Staphylococcus aureus [17])
512 µg/mL: MBC (Staphylococcus aureus [13])
32 µg/mL: MIC [1] | MBC (Staphylococcus aureus [3]) | MBC (Staphylococcus aureus [9]) | MBC (Staphylococcus aureus [10]) | MIC90 (Staphylococcus aureus [19]; Staphylococcus aureus) | MIC (Staphylococcus aureus [24]) | MIC (Staphylococcus aureus [26]) | MIC (Pseudomonas aeruginosa)
43.7%: Activity (Staphylococcus aureus [18])
4 µg/mL: MIC (Staphylococcus aureus [21]) | MIC (Staphylococcus aureus [25]) | MIC (Staphylococcus aureus [36]) | MIC (Staphylococcus aureus [38]) | MIC (Staphylococcus aureus [39])

CCCCCCCCCCCCOc1ccc(CNC(CO)(CO)CO)cc1.Cl
4 µg/mL: MBC (Staphylococcus aureus [3]) | MBC (Staphylococcus aureus [7]) | MBC (Staphylococcus aureus [8]) | MBC (Staphylococcus aureus [12]) | MIC (Candida parapsilosis) | MIC (Candida albicans) | MIC50 (Staphylococcus aureus [19]; Staphylococcus aureus) | MIC (Staphylococcus aureus [20]) | MIC (Staphylococcus aureus [21]) | MIC (Staphylococcus aureus [23]) | MIC (Staphylococcus aureus [24]) | MIC (Staphylococcus aureus [25]) | MIC (Staphylococcus aureus [26]) | MIC (Staphylococcus aureus [27]) | MIC (Staphylococcus aureus [28]) | MIC (Staphylococcus aureus [30]) | MIC (Staphylococcus aureus [31]) | MIC (Staphylococcus aureus [34]) | MIC (Staphylococcus aureus [36])
4.842: -logMIC (Staphylococcus aureus [19])
2 µg/mL: MIC (Nakaseomyces glabratus)
4.73: -logMIC [1]
32 µg/mL: MBC (Staphylococcus aureus [10])
8 µg/mL: MIC [1] | MIC (Staphylococcus aureus [41]) | MBC (Staphylococcus aureus [2]) | MBC (Staphylococcus aureus [9]) | MBC [16] | MBC (Staphylococcus aureus [43]) | MIC (Candida tropicalis) | MIC90 (Staphylococcus aureus [19]; Staphylococcus aureus) | MIC (Staphylococcus aureus [29]) | MIC (Staphylococcus aureus [32]) | MIC (Staphylococcus aureus [33]) | MIC (Staphylococcus aureus [35]) | MIC (Staphylococcus aureus [37]) | MIC (Staphylococcus aureus [38]) | MIC (Staphylococcus aureus [39]) | MIC (Staphylococcus aureus [40])
128 µg/mL: MBC (Staphylococcus aureus [15]) | MBC (Staphylococcus aureus [42])
> 256 µg/mL: MIC (Pseudomonas aeruginosa) | MIC (Escherichia coli)
16 µg/mL: MBC (Staphylococcus aureus [4]) | MBC (Staphylococcus aureus [5]) | MBC (Staphylococcus aureus [6]) | MBC (Staphylococcus aureus [11]) | MIC (Staphylococcus aureus [22])
